# According to ChEMBL document CHEMBL5724801, “EUbOPEN Chemogenomics Library - Multiplex” (2024):
# “And” between values parts separate entries of the source, which are not always exact repeats. Identical values can stand only once.
# Legend:
# U2OS = experiment: Multiplex assay against U2OS; assay type: toxicity, cell-based; settings: human
# In short: (§1)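 Live cells were stained at seeding with Hoechst33342, BioTracker Green Microtubule Cytoskeleton Dye, MitoTracker Red and Annexin V Alexa Fluor 680. Following compound addition, they were imaged on a CQ1 microscope at 37°C and 5% CO2 and gated by CellPathfinder machine learning into Hoechst high-intensity objects or normal cells, with normal cells split into healthy, pyknosed or fragmented nuclei and pyknosed cells into mitotic or apoptotic. Tubulin, mitochondrial-mass and membrane-permeability phenotypes are per cents of healthy-nucleus cells.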
# Fibroblast = experiment: Multiplex assay against human fibroblast; assay type: toxicity, cell-based; in short: as §1
# [1] = 24 h, 10 µM, compound concentration 10 uM
# [2] = 48 h, 1 µM, compound concentration 1 uM
# [3] = 48 h, 10 µM, compound concentration 10 uM
# [4] = 12 h, 1 µM, compound concentration 1 uM
# [5] = 12 h, 10 µM, compound concentration 10 uM
# [6] = 24 h, 1 µM, compound concentration 1 uM
structure (smiles),measurement,setting,value
COc1cc2nc(N3CCN(C(=O)c4ccco4)CC3)nc(N)c2cc1OC.Cl [PRAZOSIN HYDROCHLORIDE],Population Apoptotic (%),U2OS; [1],78% and 85%
same,Population Fragmented Nuclei (%),U2OS; [1],23% and 13%
same,Population Healthy Nuclei (%),U2OS; [1],68% and 71%
same,Population Hoechst High Intensity Objects (%),U2OS; [1],2% and 1%
same,Population Membrane Permeable-Phenotype (%),U2OS; [1],8% and 7%
same,Population Mitochondria Different-Phenotype (%),U2OS; [1],6% and 5%
same,Population Mitotic Cells (%),U2OS; [1],21% and 14%
same,Population Normal (%),U2OS; [1],97% and 98%
same,Population Pyknosed Nuclei (%),U2OS; [1],7% and 15%
same,Population Tubulin-Different-Phenotype (%),U2OS; [1],6% and 4%
same,Total Cell Count,U2OS; [1],244 and 138
same,Population Apoptotic (%),U2OS; [2],94% and 100%
same,Population Fragmented Nuclei (%),U2OS; [2],16% and 15%
same,Population Healthy Nuclei (%),U2OS; [2],74% and 77%
same,Population Hoechst High Intensity Objects (%),U2OS; [2],2% and 1%
same,Population Membrane Permeable-Phenotype (%),U2OS; [2],6% and 7%
same,Population Mitochondria Different-Phenotype (%),U2OS; [2],2% and 7%
same,Population Mitotic Cells (%),U2OS; [2],5% and 0%
same,Population Normal (%),U2OS; [2],97% and 98%
same,Population Pyknosed Nuclei (%),U2OS; [2],9% and 7%
same,Population Tubulin-Different-Phenotype (%),U2OS; [2],2% and 5%
same,Total Cell Count,U2OS; [2],388 and 266
same,Population Apoptotic (%),U2OS; [3],96% and 94%
same,Population Fragmented Nuclei (%),U2OS; [3],20% and 15%
same,Population Healthy Nuclei (%),U2OS; [3],71% and 76%
same,Population Hoechst High Intensity Objects (%),U2OS; [3],1% and 2%
same,Population Membrane Permeable-Phenotype (%),U2OS; [3],5%
same,Population Mitochondria Different-Phenotype (%),U2OS; [3],2% and 6%
same,Population Mitotic Cells (%),U2OS; [3],3% and 5%
same,Population Normal (%),U2OS; [3],98% and 97%
same,Population Pyknosed Nuclei (%),U2OS; [3],8%
same,Population Tubulin-Different-Phenotype (%),U2OS; [3],3%
same,Total Cell Count,U2OS; [3],341 and 208
same,Population Apoptotic (%),Fibroblast; [4],38% and 49%
same,Population Fragmented Nuclei (%),Fibroblast; [4],22% and 20%
same,Population Healthy Nuclei (%),Fibroblast; [4],57% and 52%
same,Population Hoechst High Intensity Objects (%),Fibroblast; [4],1% and 4%
same,Population Membrane Permeable-Phenotype (%),Fibroblast; [4],1% and 5%
same,Population Mitochondria Different-Phenotype (%),Fibroblast; [4],1% and 7%
same,Population Mitotic Cells (%),Fibroblast; [4],61% and 50%
same,Population Normal (%),Fibroblast; [4],98% and 95%
same,Population Pyknosed Nuclei (%),Fibroblast; [4],19% and 27%
same,Population Tubulin-Different-Phenotype (%),Fibroblast; [4],26% and 46%
same,Total Cell Count,Fibroblast; [4],174 and 194
same,Population Apoptotic (%),Fibroblast; [5],44% and 31%
same,Population Fragmented Nuclei (%),Fibroblast; [5],23% and 35%
same,Population Healthy Nuclei (%),Fibroblast; [5],64% and 42%
same,Population Hoechst High Intensity Objects (%),Fibroblast; [5],1% and 5%
same,Population Membrane Permeable-Phenotype (%),Fibroblast; [5],0% and 9%
same,Population Mitochondria Different-Phenotype (%),Fibroblast; [5],7% and 3%
same,Population Mitotic Cells (%),Fibroblast; [5],56% and 68%
same,Population Normal (%),Fibroblast; [5],98% and 94%
same,Population Pyknosed Nuclei (%),Fibroblast; [5],12% and 21%
same,Population Tubulin-Different-Phenotype (%),Fibroblast; [5],49% and 65%
same,Total Cell Count,Fibroblast; [5],198 and 155
same,Population Apoptotic (%),Fibroblast; [6],50% and 45%
same,Population Fragmented Nuclei (%),Fibroblast; [6],20%
same,Population Healthy Nuclei (%),Fibroblast; [6],63% and 57%
same,Population Hoechst High Intensity Objects (%),Fibroblast; [6],2% and 7%
same,Population Membrane Permeable-Phenotype (%),Fibroblast; [6],0% and 12%
same,Population Mitochondria Different-Phenotype (%),Fibroblast; [6],2% and 3%
same,Population Mitotic Cells (%),Fibroblast; [6],50% and 54%
same,Population Normal (%),Fibroblast; [6],97% and 92%
same,Population Pyknosed Nuclei (%),Fibroblast; [6],15% and 21%
same,Population Tubulin-Different-Phenotype (%),Fibroblast; [6],28% and 58%
same,Total Cell Count,Fibroblast; [6],181 and 185
same,Population Apoptotic (%),Fibroblast; [1],46% and 61%
same,Population Fragmented Nuclei (%),Fibroblast; [1],23% and 35%
same,Population Healthy Nuclei (%),Fibroblast; [1],69% and 49%
same,Population Hoechst High Intensity Objects (%),Fibroblast; [1],3% and 7%
same,Population Membrane Permeable-Phenotype (%),Fibroblast; [1],0% and 10%
same,Population Mitochondria Different-Phenotype (%),Fibroblast; [1],6% and 11%
same,Population Mitotic Cells (%),Fibroblast; [1],53% and 38%
same,Population Normal (%),Fibroblast; [1],96% and 92%
same,Population Pyknosed Nuclei (%),Fibroblast; [1],6% and 15%
same,Population Tubulin-Different-Phenotype (%),Fibroblast; [1],45% and 73%
same,Total Cell Count,Fibroblast; [1],201 and 152
same,Population Apoptotic (%),Fibroblast; [2],52% and 66%
same,Population Fragmented Nuclei (%),Fibroblast; [2],24% and 29%
same,Population Healthy Nuclei (%),Fibroblast; [2],62% and 56%
same,Population Hoechst High Intensity Objects (%),Fibroblast; [2],3%
same,Population Membrane Permeable-Phenotype (%),Fibroblast; [2],0% and 8%
same,Population Mitochondria Different-Phenotype (%),Fibroblast; [2],1% and 6%
same,Population Mitotic Cells (%),Fibroblast; [2],47% and 33%
same,Population Normal (%),Fibroblast; [2],96%
same,Population Pyknosed Nuclei (%),Fibroblast; [2],13% and 14%
same,Population Tubulin-Different-Phenotype (%),Fibroblast; [2],22% and 57%
same,Total Cell Count,Fibroblast; [2],182 and 197
same,Population Apoptotic (%),Fibroblast; [3],66% and 46%
same,Population Fragmented Nuclei (%),Fibroblast; [3],25% and 42%
same,Population Healthy Nuclei (%),Fibroblast; [3],68% and 49%
same,Population Hoechst High Intensity Objects (%),Fibroblast; [3],1% and 5%
same,Population Membrane Permeable-Phenotype (%),Fibroblast; [3],0% and 5%
same,Population Mitochondria Different-Phenotype (%),Fibroblast; [3],4% and 5%
same,Population Mitotic Cells (%),Fibroblast; [3],33% and 53%
same,Population Normal (%),Fibroblast; [3],98% and 94%
same,Population Pyknosed Nuclei (%),Fibroblast; [3],6% and 8%
same,Population Tubulin-Different-Phenotype (%),Fibroblast; [3],32% and 48%
same,Total Cell Count,Fibroblast; [3],201 and 170
